Source: PubChem (several laboratories)
Beta cell apopt: inhibitors of cytokine-induced beta cell apoptosis, primary screen, luminescence; protection from apoptosis, % (concentration not given with the values); actives 0.8% (n = 300,000); AID 435005, 2010; INS-1E cytokine-induced death, ATP luminescence, 48 h; percent of positive-control rescue, neutral wells zero;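 active means Every replicate reaches about 75%, or at least half do and their mean reaches it too, limit read from the data; inconclusive means At least half of replicates reach the limit but their mean does not; inactive means Under half of replicates reach the limit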;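 further: 0% = cytokine-treated negative control wells and 100% = positive control rescue; higher means more ATP so stronger rescue from cytokine killing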
Mot1-301 SUMO: yeast Mot1-301 growth rescue at high temperature, primary screen, SUMOylation pathway inhibitor project, S. cerevisiae, ATP luminescence, 38.5C; S. cerevisiae Mot1-301 growth rescue; percent above DMSO median, 100 means doubled; growth rescue, % at 18.8 µM; actives 1% (n = 320,000);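 active means every valid replicate shows activation above 250% relative to neutral control wells; inactive means the rest, any valid replicate at or below 250%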;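 further: OY570 slx delta 5 strain wells were the positive control but not used for scaling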
WT yeast gro inh: growth inhibition of WT strain, primary screen, mitochondrial fusion inhibitor project, WT and mutant strains, chemical genetic; actives 2.1% (n = 190,000); inhibition, % at 10 µM; mitochondrial fusion phenotypic screen; in the data active means inhibition above about 58%; tested in S. cerevisiae
T cruzi inh: inhibitors of intracellular T. cruzi growth, primary screen, luminescence, NIH3T3 host cells | T. cruzi beta-gal in NIH3T3, 90 h | inhibition, % (test concentration not listed) | actives 1.4% (n = 300,000);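 active means mean inhibition across valid replicates above about 55%, limit read from the data; inconclusive means mean below that limit but half or more replicates reach it; inactive means mean below it, under half of replicates reach it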;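 further: signal also drops with host cell toxicity which is not excluded here; 0% = plate median of DMSO wells and 100% = zero luminescence signal; higher percent means less beta-gal luminescence so fewer parasites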
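Read-out: Parasite load inhibition, % | Test system: Mouse NIH/3T3 fibroblasts infected with β-gal-expressing T. cruzi Tulahuen C4 | Amount: 5,000 cells/well | Medium: DMEM, 2% fetal bovine serum | Signal: GalScreen β-gal luminescence, detergent lysis, 60 min | Timing: 3 h attach, ≥90 h co-culture | Also added: Tulahuen C4 trypomastigotes, 5000/well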
Efflux pump inh: inhibitors of Candida efflux pumps in yeast, primary screen, S. cerevisiae, Nile Red, multiplex; S. cerevisiae Candida pump triplex; inhibition, % at 10 µM; actives 0.44% (n = 330,000); AID 485275, 2010;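 active means plate passing quality check with inhibition over a set limit, or well fluorescence over plate mean plus 4 SD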;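 further: Nile Red retained in pooled yeast measured as flow cytometry median fluorescence; 0% = buffer negative control and 100% = Enniatin B positive control; higher means more Nile Red kept so more efflux inhibition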
CSC inhib: cancer stem cell viability inhibitors, primary screen, luminescence | cancer stem cell-like cells viability | inhibition, % at 7.5 µM | actives 1.1% (n = 300,000) | AID 2717, 2010; in the data active means inhibition above about 75%; inconclusive means no clear call, values can overlap the other calls; tested in HMLE shEcad cells
* marks the source's active call; other numbers are inactive results; u = inconclusive; x = no result given; + = active, no number. The list is not random: actives were taken first. Their share in the collection is about 4.8%.

SMILES | Beta cell apopt | Mot1-301 SUMO | WT yeast gro inh | T cruzi inh | Efflux pump inh | CSC inhib
CC[C@H](C)[C@@H](C(=O)NCCCCCCCCCCC(=O)N1CCN(C(=O)OC(C)(C)C)CC1)n1cc(CCCCCNC(=O)OC(C)(C)C)nn1 | 100.8* | -2.7 | x | x | -0.1 | -5.1
CC(=O)Nc1ccc(S(=O)(=O)NCC2CCC(C(=O)N3CCCCC3)CC2)cc1 (stereo unspecified) | -2.5 | -17.1 | x | -5.2 | -0.1 | 8.5
CC12CN3CC(C)(CN(C1)C3c1ccccc1)C2O (stereo unspecified) | -7.3 | -14.8 | -15.2 | -9.7 | -0.1 | -7.5
O=C(Nc1ccon1)C12CC3CC(C1)CC(n1cnc([N+](=O)[O-])n1)(C3)C2 | -1.0 | 24.1 | -6.3 | 59.2* | -0.1 | x
CN(Cc1c(F)cccc1Cl)C(=O)c1cc2ccccc2o1 | 98.9* | 25.9 | 17.6 | -3.7 | -0.1 | 4.7
CC1(C)CN(c2ccccc2)N(C(=O)c2ccc(C#N)cc2)C1=O | -11.2 | 7.0 | -13.7 | x | 0.1 | 90.7*
O=C(/C=C/c1c(Cl)cccc1Cl)NCCCn1ccnc1 | 7.9 | 3.7 | x | 24.7 | 0.0 | -31.5
CCc1ccc2[nH]c(=O)c(C3C(C#N)=C(N)Oc4c3ccc3cccnc43)cc2c1 (stereo unspecified) | 94.3* | -17.9 | 2.6 | 58.8* | -0.2 | 97.0*
Fc1ccc(C(CCCn2nnc(-c3cccnc3)n2)c2ccc(F)cc2)cc1 | 15.3 | -6.8 | 61.3* | 62.1* | 0.0 | 52.5
O=C(N/N=C/c1cc(Cl)cc([N+](=O)[O-])c1O)NC12CC3CC(CC(C3)C1)C2 | 27.9 | -0.4 | 3.3 | 22.9 | -0.2 | 81.8*
COc1cc2nc(Nc3ccc(C)c(Cl)c3)nc(N)c2cc1OC | 14.4 | -3.3 | x | 38.1 | -0.1 | 105.9*
CCn1c2c(c(=N)c3c1CCC3)CCC2 | -2.0 | 3.4 | 1.9 | -21.2 | -0.1 | 8.8
OC(c1ccccc1)(c1ccccc1)c1ncc[nH]1 | 5.7 | -11.4 | x | 6.5 | -0.1 | -2.7
CCOc1ccc(NC(=O)CN(c2ccc(OC)cc2)S(=O)(=O)c2cccs2)cc1 | -3.3 | 3.2 | x | x | -0.1 | 4.2
COC(=O)c1cc2c(ccc3ccccc32)oc1=O | x | -11.3 | x | -20.9 | 0.2 | x
COc1ccc(CN(C)C(=O)c2ccc(Cl)c(S(=O)(=O)NCc3cccnc3)c2)cc1F | -6.9 | 9.4 | x | x | -0.3 | -2.7
Brc1ccc(/C=N/Nc2ccccc2)cc1 | 3.8 | 5.5 | 43.4 | 27.3 | -0.2 | 78.9*
CSC(=S)N/N=C/c1ccc(Br)cc1 | 1.0 | 19.2 | 67.6* | -0.5 | -0.1 | -10.2
Cc1sc2nc(CSCC(=O)Nc3ccccc3C#N)[nH]c(=O)c2c1C | -2.7 | 2.4 | -2.8 | -21.2 | -0.4 | -7.7
COc1ccc(Cn2c(-c3ccc(OC)cc3)nc3ccccc32)cc1 | 1.2 | 541.8 | 54.8 | 35.7 | 0.0 | 4.8
CCC(C)(C)n1nnnc1C(c1cccc(C#N)c1)N1CCN(c2cc(C)ccc2C)CC1 (stereo unspecified) | 11.9 | 312.6 | x | 61.0* | 0.0 | 14.9
CN(c1ccccc1)S(=O)(=O)c1ccc(NC(=S)NC(=O)c2ccccc2)cc1 | -3.7 | -7.5 | 29.9 | 8.0 | 0.5 | 7.1
O=[N+]([O-])c1ccc(CP(=O)(c2ccccc2)c2ccccc2)cc1 | 22.3 | 3.3 | x | -9.2 | -0.1 | 80.6*
CCC(C)c1ccccc1NC(=S)NC(=O)c1ccco1 (stereo unspecified) | -10.2 | -13.8 | x | 5.0 | 0.0 | -44.6
CCC(C(=O)NC1CC(C)(C)NC(C)(C)C1)c1ccccc1 (stereo unspecified) | -1.6 | 47.4 | x | -5.2 | -0.2 | -16.3
SMILES | Beta cell apopt | Mot1-301 SUMO | WT yeast gro inh | T cruzi inh | Efflux pump inh | CSC inhib
CC(C)c1nnc(NC(=O)c2nc(S(=O)(=O)Cc3ccccc3F)ncc2Cl)s1 | -27.1 | 3.8 | x | -23.7 | -0.1 | 102.4*
N#Cc1cnn2c(-c3cccc([N+](=O)[O-])c3)ccnc12 | 2.1 | 103.6 | x | x | -0.4 | 5.8
COc1ccccc1/C=C1\SC(=S)N(CC(=O)Nc2nnc(C)s2)C1=O | 98.0* | -17.1 | 2.8 | 8.9 | 0.1 | 95.8*
COc1ccc(C)cc1NC(=O)COC(=O)c1c(C)nn(-c2ccccc2)c1C | 7.0 | -11.3 | x | x | 0.1 | x
CC1(C)OC(=O)N(c2ccccc2)C12C=Cc1c(ccc3ccccc13)O2 (stereo unspecified) | 8.3 | 273.9* | 78.4* | 15.5 | 0.1 | -15.3
CCC(C)c1ccc(NC(=O)COc2c(F)c(F)c(C(F)(F)F)c(F)c2F)cc1 (stereo unspecified) | 3.5 | -20.6 | 69.7* | 15.1 | -0.3 | 61.0
CN1C(=O)C(C)(C)c2cc(S(=O)(=O)NCC3CCC(C(=O)NCc4ccccc4)CC3)ccc21 (stereo unspecified) | -0.4 | 12.6 | x | -7.4 | 0.1 | 3.6
CC(=O)Nc1ccc(NC(=O)CSc2nnc(-c3ccccc3)n2Cc2ccc3c(c2)OCO3)cc1 | -4.7 | -1.4 | 65.6* | 20.5 | -0.1 | -26.2
O=C(N/N=C/c1cc(Br)cc(Cl)c1O)c1ccc2c(c1)OCO2 | 94.1* | 21.4 | x | 46.0 | -0.2 | 59.5
Cc1cc(Nc2ccccc2)n(-c2ccccc2)n1 | -3.3 | 79.0 | 23.9 | 7.5 | -0.2 | -11.2
C=CCc1cccc(CNc2c(C)cc(C)cc2C)c1O | -3.8 | 386.6* | 14.2 | 0.9 | 0.0 | 20.3
COc1ccccc1NC(=S)NCCC(c1ccccc1)c1ccccc1 | -1.1 | -0.4 | 70.6* | 28.5 | 0.1 | -1.9
S=C(Nc1ccccc1Cl)N(Cc1ccccc1)Cc1ccccn1 | -0.3 | 8.3 | 64.5* | 0.4 | 0.1 | 11.4
c1ccc(CCn2c(SCc3ccccc3)nnc2-c2ccncc2)cc1 | 3.5 | 25.7 | -9.4 | 31.7 | -0.1 | -5.7
CC(C)NC(=O)CSc1nnc(C2CC2)n1-c1ccccc1 | 0.5 | 20.5 | 10.6 | -16.2 | -0.2 | -12.5
COc1ccc(C2N(c3ccc4c(c3)OCCO4)C(=O)C2(F)F)cc1OC (stereo unspecified) | 3.0 | -9.2 | x | -4.3 | 0.0 | -11.7
COc1ccccc1CN1[C@@H](CC(C)=O)c2cc(C(F)(F)F)ccc2S1(=O)=O | 0.3 | 5.9 | x | 9.6 | -0.1 | 15.5
CCCC1COC(Cn2cncn2)(c2ccc(C)cc2)O1 (stereo unspecified) | 2.7 | 281.1* | -46.0 | u | 0.0 | 2.6
COc1cc(NS(=O)(=O)c2ccc3c(c2)C(C)(C)C(=O)N3C)cc(OC)c1 | 2.4 | 6.5 | x | -20.6 | -0.2 | x
CC(=O)OCC(=O)C1CCC2C3CC=C4CC(O)CCC4(C)C3CCC12C (stereo unspecified) | 4.3 | 461.8* | x | x | -0.1 | -17.8
CCN(CC)S(=O)(=O)c1cc(NC(=O)c2cc([N+](=O)[O-])ccc2N2CCOCC2)ccc1C | x | -6.7 | x | 18.8 | -0.3 | 7.6
NS(=O)(=O)c1ccc(CCNC(=O)c2cc3ccccc3s2)cc1 | 0.3 | -8.7 | x | -14.0 | -0.3 | 7.9
